In ChEMBL document CHEMBL1141343, “Scalarane sesterterpenes from a marine sponge of the genus Spongia and their FXR antagonistic activity” (J Nat Prod, 2007) one finds IC50 and Activity data, which are given here for 6 compounds.

In one test the target is T1, Bile acid receptor (Homo sapiens, UniProt Q96RI1).
T1 sequence (Q96RI1 whole entry): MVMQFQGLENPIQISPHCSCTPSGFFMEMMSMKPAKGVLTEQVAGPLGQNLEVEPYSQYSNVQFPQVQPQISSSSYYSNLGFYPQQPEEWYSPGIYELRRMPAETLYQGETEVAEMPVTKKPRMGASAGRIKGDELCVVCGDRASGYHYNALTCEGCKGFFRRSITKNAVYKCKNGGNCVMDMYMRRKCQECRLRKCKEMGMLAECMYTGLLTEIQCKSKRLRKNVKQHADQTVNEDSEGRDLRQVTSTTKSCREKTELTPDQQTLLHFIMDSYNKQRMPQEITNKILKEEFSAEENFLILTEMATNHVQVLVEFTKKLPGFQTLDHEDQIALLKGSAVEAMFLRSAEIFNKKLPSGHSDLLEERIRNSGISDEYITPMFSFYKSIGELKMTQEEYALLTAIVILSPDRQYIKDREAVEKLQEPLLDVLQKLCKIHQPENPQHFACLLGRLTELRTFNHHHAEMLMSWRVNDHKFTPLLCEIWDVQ
Description: Antagonist activity at human FXR expressed in monkey CV1 cells after 24 hrs by ecdysone receptor response element-driven luciferase reporter assay. The format is functional, cell-based, CV-1. Summed up: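 Full-length human FXR, EcRE-driven luciferase reporter and β-galactosidase plasmid cotransfected into CV-1 cells, seeded 24 h beforehand in DMEM with 10% lipid-depleted FBS at 37 °C, 5% CO2. After a further 24 h, cells were exposed to compound or DMSO vehicle with 50 µM CDCA. Harvest was at 24 h, with luciferase normalized to β-galactosidase. Triplicate wells, three repeats.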

The nature of test [1]: Cytotoxicity against monkey CV1 cells after 24 hrs by MTT assay. The format is cell-based. The following applies: Chlorocebus aethiops, CV-1, 24 h. An outline of the steps:
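CV-1 monkey kidney cells plated in DMEM with 10% FBS at 37 °C, 5% CO2, grown 24 h, then exposed to compounds at a range of concentrations for 24 h. MTT at 1 mg/mL added for 1 h at 37 °C. Formazan dissolved in DMSO and absorbance read at 450 nm. Each experiment repeated more than three times.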
On the technique in general: Tetrazolium dyes change colour on reduction, which living cells bring about.

The target of test [2] is T2, Bile acid receptor (Homo sapiens) (UniProt Q96RI1).
T2 sequence (whole entry): T1 sequence (Q96RI1 whole entry)
Nature of the test: Inhibition of CDCA-mediated interaction between FXR ligand binding domain and SRC1 at 25 uM by SPR spectroscopy. Summed up: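 Human FXR LBD (4 µM) preincubated 1 h with compound plus 50 µM CDCA, then injected for 120 s over an immobilized SRC-1 coactivator peptide surface, followed by a 120 s buffer wash. Biacore SPR, 25 °C.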
For orientation: Surface plasmon resonance follows binding to a sensor surface in real time, without labels.

SMILES strings stand for the structures. Active and inactive are the calls of the source. The calls are words filed in the database; no cut-off is given here. Some results are limits rather than exact numbers.

As to `C[C@@]1(CO)CCC[C@]2(C)[C@H]3C[C@@H](O)[C@]4(C)[C@H]5COC(=O)C5=CC[C@H]4[C@]3(C)CC[C@@H]12`, the IC50 – broadly, the concentration that inhibits the measured activity by half – at Bile acid receptor came to 2.4 µM; in test [1], 49.4 µM.

For the compound `CC1(C)CCC[C@]2(C)[C@H]3C[C@@H](O)[C@]4(C)[C@H]5COC(=O)C5=CC[C@H]4[C@]3(C)CC[C@@H]12`, the values for the IC50 (at Bile acid receptor; in test [1]) were 31.6 µM and 41.4 µM, respectively. Moreover, in test [2], the outcome was Active.

On to `CO[C@@H]1OC(=O)C2=CC[C@H]3[C@]4(C)CC[C@H]5C(C)(C)CCC[C@]5(C)[C@H]4C[C@@H](O)[C@]3(C)[C@H]21`, for which the IC50 against Bile acid receptor stood at 24 µM; in test [1] it was 48 µM. In addition, in test [2], the result was Active.

In the case of `CC(=O)O[C@@H]1C[C@@H]2[C@@]3(C)CCCC(C)(C)[C@@H]3CC[C@@]2(C)[C@@H]2CC=C3C(=O)O[C@@H](O)[C@@H]3[C@@]12C`, the IC50 amounted to 60.4 µM against Bile acid receptor and 75.1 µM in test [1]. Besides, the result in test [2] was Active.

For the compound `C[C@]1(CO)CCC[C@]2(C)[C@H]3C[C@@H](O)[C@]4(C)[C@H]5COC(=O)C5=CC[C@H]4[C@]3(C)CC[C@@H]12`, the IC50 (at Bile acid receptor; in test [1]) was above 100 µM each time.

`CC1(C)CCC[C@]2(C)[C@H]3C[C@@H](O)[C@]4(C)[C@@H]5C(=CC[C@H]4[C@]3(C)CC[C@@H]12)C(=O)O[C@H]5O`: the IC50 turned out to be 75 µM on Bile acid receptor and 77.2 µM in test [1]. In addition, the outcome in test [2] was Active.
